Consider 2 compounds from ChEMBL document CHEMBL1150763, “Discovery of imidazo[1,5-c]imidazol-3-ones: weakly basic, orally active factor Xa inhibitors” (J Med Chem, 2008).

Some results are limits rather than exact numbers.

A short description of series [1]: Cmax in Sprague-Dawley rat in fed state at 3 mg/kg, po. Also noted: dose 3 mg/kg, route oral. In kind it is ADME, organism-based. To be noted: in vivo. The procedure, abridged:
(§1)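 Male animals (SD rats 8 weeks old or cynomolgus monkeys, n = 3), fasted or fed, given 3 mg/kg orally as 0.5% methylcellulose suspension. Blood at 15, 30 min and 1, 2, 4, 8, 24 h (rat tail vein, monkey femoral vein); plasma deproteinized with acetonitrile, diluted in pH 3.0 ammonium formate, analysed by LC/MS/MS in positive ion mode.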

Series [2] concerns Plasma. Nature of the series: Anticoagulant potency in mouse plasma assessed as concentration required to double the time to clot formation by PT assay. Type of series: functional.
A short description of the next series: physchem. To be noted: buffer, pH 7.4.
A short description of series [3]: Volume of distribution in steady state in Sprague-Dawley rat in fed state at 0.3 mg, iv. In kind it is ADME, organism-based. To be noted: in vivo, read-out: Vdss. The procedure, abridged:
(§2)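 Male SD rats (8 weeks old) or cynomolgus monkeys, n = 3, given 0.3 mg/kg intravenously in DMA/PEG400. Blood sampled at 5, 10, 15, 30 min and 1, 2, 4, 8, 24 h (rat tail vein, monkey femoral vein); acetonitrile-deproteinized plasma diluted in pH 3.0 ammonium formate and quantified by LC/MS/MS.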

Series [4] is described as follows: AUC (0 to 24 hrs) in cynomolgus monkey in fasted state at 3 mg/kg, po. Type of series: ADME, organism-based, Macaca fascicularis. The arrangement: time < 24 hr, dose 3 mg/kg, route oral. To be noted: plasma. The procedure, abridged:
(§3)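 Male cynomolgus monkeys, n = 3, fasted or fed; single dose iv 0.3 mg/kg (DMA/PEG400) or po 3 mg/kg (0.5% methylcellulose suspension). Femoral-vein blood sampled 5 min–24 h after iv, 15 min–24 h after oral. Plasma deproteinized with acetonitrile, supernatant diluted in 0.01 mol/L HCO₂NH₄ pH 3.0, drug measured by LC/MS/MS.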

The target in the next series is Plasminogen (Homo sapiens, UniProt P00747). Nature of the series: Inhibition of plasmin.
Chain of Plasminogen (P00747 97-580 limits assumed): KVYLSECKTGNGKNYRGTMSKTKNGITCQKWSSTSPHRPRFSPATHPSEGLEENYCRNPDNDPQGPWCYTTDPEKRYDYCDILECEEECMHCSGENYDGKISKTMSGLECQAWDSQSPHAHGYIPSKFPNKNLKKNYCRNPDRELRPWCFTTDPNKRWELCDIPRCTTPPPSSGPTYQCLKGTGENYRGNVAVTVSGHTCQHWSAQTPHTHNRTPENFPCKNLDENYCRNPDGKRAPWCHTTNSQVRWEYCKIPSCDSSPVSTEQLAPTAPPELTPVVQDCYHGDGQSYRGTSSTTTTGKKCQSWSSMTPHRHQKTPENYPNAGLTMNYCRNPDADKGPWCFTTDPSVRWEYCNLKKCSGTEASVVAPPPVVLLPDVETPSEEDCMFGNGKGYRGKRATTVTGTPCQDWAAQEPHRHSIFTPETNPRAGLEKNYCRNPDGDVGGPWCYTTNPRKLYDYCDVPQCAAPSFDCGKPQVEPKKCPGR
Chain of Plasminogen (P00747 581-810 limits assumed): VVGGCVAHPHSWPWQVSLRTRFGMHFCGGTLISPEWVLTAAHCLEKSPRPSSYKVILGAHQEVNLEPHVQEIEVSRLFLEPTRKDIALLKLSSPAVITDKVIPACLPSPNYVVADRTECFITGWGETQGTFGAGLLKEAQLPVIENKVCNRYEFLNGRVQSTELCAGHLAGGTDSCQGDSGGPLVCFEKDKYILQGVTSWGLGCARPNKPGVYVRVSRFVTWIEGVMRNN
A short description of series [5]: Total clearance in cynomolgus monkey in fed state at 0.3 mg, iv. In kind it is ADME, organism-based, Macaca fascicularis. Conditions: in vivo. The procedure, abridged:
as §2

Series [6] can be described thus: Mean residence time in cynomolgus monkey in fasted state at 3 mg/kg, po. In kind it is ADME, organism-based, Macaca fascicularis. Also noted: dose 3 mg/kg, route oral. Conditions: in vivo. The procedure, abridged:
as §1

Series [7] in a line: Total clearance in Sprague-Dawley rat in fed state at 0.3 mg, iv. To be noted: in vivo. Type of series: ADME, organism-based. The procedure, abridged: as §2
A short description of series [8]: Mean residence time in Sprague-Dawley rat in fed state at 0.3 mg, iv. In kind it is ADME, organism-based. To be noted: in vivo. The procedure, abridged: as §2
Series [9] in a line: Bioavailability in cynomolgus monkey in fed state at 3 mg/kg, po. In kind it is ADME, organism-based, Macaca fascicularis. Conditions: in vivo. The procedure, abridged: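 Male cynomolgus monkeys, fed, given 3 mg/kg orally as 0.5% methylcellulose suspension and 0.3 mg/kg iv in DMA/PEG400 (n = 3); femoral vein plasma sampled to 24 h, deproteinized with acetonitrile and quantified by LC/MS/MS.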

Series [10] concerns Rattus norvegicus. Nature of the series: Effect on bleeding time in Sprague-Dawley rat at 100 mg/kg, po. In kind it is functional. The procedure, abridged:
(§4)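 Male Sprague-Dawley rats (7 weeks old) dosed orally 30 min beforehand, then anaesthetized with pentobarbital; tail transected 2-3 mm from tip, blood blotted every 30 s until bleeding stopped or 30 min elapsed; mean ± SEM, n = 6.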

Series [11] can be described thus: Mean residence time in cynomolgus monkey in fed state at 3 mg/kg, po. To be noted: in vivo. The arrangement: dose 3 mg/kg, route oral. In kind it is ADME, organism-based, Macaca fascicularis. The procedure, abridged:
as §1

The nature of series [12]: AUC (0 to 24 hrs) in Sprague-Dawley rat in fed state at 3 mg/kg, po. In kind it is ADME, organism-based. Also noted: time < 24 hr, dose 3 mg/kg, route oral. To be noted: plasma. The procedure, abridged:
(§5)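 Male SD (IGS) rats, 8 weeks old, n = 3, fasted or fed; dosed iv at 0.3 mg/kg in DMA/PEG400 or orally at 3 mg/kg as 0.5% methylcellulose suspension. Tail-vein blood drawn 5 min–24 h (iv) or 15 min–24 h (po). Plasma deproteinized with acetonitrile, diluted in 0.01 mol/L HCO₂NH₄ pH 3.0, and quantified by LC/MS/MS in positive ion mode.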

Series [13] in a line: Mean residence time in cynomolgus monkey in fed state at 0.3 mg, iv. In kind it is ADME, organism-based, Macaca fascicularis. To be noted: in vivo. The procedure, abridged:
as §2

The nature of series [14]: Mean residence time in Sprague-Dawley rat in fasted state at 3 mg/kg, po. In kind it is ADME, organism-based. Also noted: dose 3 mg/kg, route oral. Conditions: in vivo. The procedure, abridged:
as §1

The test system of series [15] is Rattus norvegicus. Nature of the series: Effect on bleeding time in Sprague-Dawley rat at 30 mg/kg, po. In kind it is functional. The procedure, abridged: as §4
Series [16] is described as follows: Tmax in Sprague-Dawley rat in fed state at 3 mg/kg, po. In kind it is ADME, organism-based. The arrangement: dose 3 mg/kg, route oral. Conditions: in vivo. The procedure, abridged:
as §1

Series [17] concerns the target Tissue-type plasminogen activator (Homo sapiens, UniProt P00750). Nature of the series: Inhibition of tPA.
Series [18] can be described thus: Bioavailability in Sprague-Dawley rat in fed state at 3 mg/kg, po. In kind it is ADME, organism-based. Conditions: in vivo. The procedure, abridged: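 Male SD (IGS) rats, 8 weeks old, n = 3, fed or fasted. Dosed iv at 0.3 mg/kg in DMA/PEG400 and po at 3 mg/kg as a 0.5% methylcellulose suspension. Tail-vein blood taken at 15, 30 min and 1, 2, 4, 8, 24 h after oral dosing (iv adds 5 and 10 min). Plasma deproteinized with acetonitrile and assayed by LC/MS/MS.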

Series [19] can be described thus: Mean residence time in Sprague-Dawley rat in fed state at 3 mg/kg, po. Conditions: in vivo. In kind it is ADME, organism-based. Also noted: dose 3 mg/kg, route oral. The procedure, abridged: as §1
A short description of series [20]: Cmax in cynomolgus monkey in fasted state at 3 mg/kg, po. In kind it is ADME, organism-based, Macaca fascicularis. Also noted: dose 3 mg/kg, route oral. Conditions: in vivo. The procedure, abridged:
as §1

A short description of series [21]: Tmax in cynomolgus monkey in fed state at 3 mg/kg, po. Type of series: ADME, organism-based, Macaca fascicularis. Also noted: dose 3 mg/kg, route oral. Conditions: in vivo. The procedure, abridged:
as §1

Series [22] can be described thus: AUC (0 to 24 hrs) in Sprague-Dawley rat in fed state at 0.3 mg, iv. In kind it is ADME, organism-based. The arrangement: time < 24 hr, dose 0.3 mg, route intravenous. Conditions: plasma. The procedure, abridged:
as §5

A short description of series [23]: AUC (0 to 24 hrs) in Sprague-Dawley rat in fasted state at 3 mg/kg, po. To be noted: plasma. In kind it is ADME, organism-based. The arrangement: time < 24 hr, dose 3 mg/kg, route oral. The procedure, abridged:
as §5

Series [24] in a line: Cmin in cynomolgus monkey in fed state at 0.3 mg, iv after 5 mins. Type of series: ADME, organism-based, Macaca fascicularis. Conditions: in vivo, read-out: Cmin. The procedure, abridged: as §2
The nature of series [25]: Cmax in Sprague-Dawley rat in fasted state at 3 mg/kg, po. Conditions: in vivo. Type of series: ADME, organism-based. Also noted: dose 3 mg/kg, route oral. The procedure, abridged: as §1
In the next series the target is Prothrombin (Homo sapiens, UniProt P00734). Nature of the series: Inhibition of thrombin.
Series [26] can be described thus: Basicity, pKa by titration method. Type of series: physicochemical.
A short description of series [27]: Inhibition of trypsin.
The nature of series [28]: Cmax in cynomolgus monkey in fed state at 3 mg/kg, po. Type of series: ADME, organism-based, Macaca fascicularis. The arrangement: dose 3 mg/kg, route oral. Conditions: in vivo. The procedure, abridged:
as §1

Series [29] can be described thus: AUC (0 to 24 hrs) in cynomolgus monkey in fed state at 0.3 mg, iv. Type of series: ADME, organism-based, Macaca fascicularis. The arrangement: dose 0.3 mg, time < 24 hr, route intravenous. To be noted: plasma. The procedure, abridged:
as §3

The nature of series [30]: Cmin in Sprague-Dawley rat in fed state at 0.3 mg, iv after 5 mins. In kind it is ADME, organism-based. To be noted: in vivo, read-out: Cmin. The procedure, abridged: as §2
The nature of series [31]: Volume of distribution in steady state in cynomolgus monkey in fed state at 0.3 mg, iv. Type of series: ADME, organism-based, Macaca fascicularis. To be noted: in vivo, read-out: Vdss. The procedure, abridged: as §2
The nature of series [32]: AUC (0 to 24 hrs) in cynomolgus monkey in fed state at 3 mg/kg, po. To be noted: plasma. Also noted: time < 24 hr, dose 3 mg/kg, route oral. In kind it is ADME, organism-based, Macaca fascicularis. The procedure, abridged: as §3
A further series deals with CYP3A4 (Homo sapiens, UniProt P08684). Nature of the series: Inhibition of CYP3A4 expressed in human B-lymphoblastoid cells at 10 uM. In kind it is ADME, cell-based. The procedure, abridged:
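Recombinant CYP3A4 (10 nM, from CYP3A4-expressing human B-lymphoblastoid cells) incubated with 100 µM testosterone and 10 µM test compound for 30 min at 37 °C; 6β-hydroxytestosterone formation quantified by HPLC-UV.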

The test system of series [33] is Plasma. Nature of the series: Anticoagulant potency in human plasma assessed as concentration required to double the time to clot formation by PT assay. In kind it is functional. The procedure, abridged:
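Human normal plasma mixed with compound dilutions in DMSO (1.5 µL into 48.5 µL), preincubated 4 min at 37 °C, clotting started with thromboplastin and timed on an automatic coagulometer. Prolongation relative to DMSO; concentration doubling clotting time derived by least-squares regression; mean of duplicates.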

The nature of series [34]: Tmax in Sprague-Dawley rat in fasted state at 3 mg/kg, po. Type of series: ADME, organism-based. Also noted: dose 3 mg/kg, route oral. To be noted: in vivo. The procedure, abridged: as §1
Series [35] is described as follows: Tmax in cynomolgus monkey in fasted state at 3 mg/kg, po. Type of series: ADME, organism-based, Macaca fascicularis. Also noted: dose 3 mg/kg, route oral. To be noted: in vivo. The procedure, abridged:
as §1

Series [36] has as its system Rattus norvegicus. Nature of the series: Effect on bleeding time in Sprague-Dawley rat at 0.3 mg/kg, po. Type of series: functional. The procedure, abridged:
(§6)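 Male Sprague-Dawley rats (7 weeks old) dosed orally 18 h before measurement, then anesthetized with sodium pentobarbital. Tail transected 2-3 mm from the tip; blood blotted with filter paper every 30 s until bleeding stopped or 30 min elapsed. Bleeding time given as mean ± SEM, n = 6, compared with a vehicle group by one-tailed Shirley-Williams' test.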

The subject of series [37] is Rattus norvegicus. Nature of the series: Effect on bleeding time in Sprague-Dawley rat at 1 mg/kg, po. In kind it is functional. The procedure, abridged:
as §6

Chain of CYP3A4 (P08684 whole entry): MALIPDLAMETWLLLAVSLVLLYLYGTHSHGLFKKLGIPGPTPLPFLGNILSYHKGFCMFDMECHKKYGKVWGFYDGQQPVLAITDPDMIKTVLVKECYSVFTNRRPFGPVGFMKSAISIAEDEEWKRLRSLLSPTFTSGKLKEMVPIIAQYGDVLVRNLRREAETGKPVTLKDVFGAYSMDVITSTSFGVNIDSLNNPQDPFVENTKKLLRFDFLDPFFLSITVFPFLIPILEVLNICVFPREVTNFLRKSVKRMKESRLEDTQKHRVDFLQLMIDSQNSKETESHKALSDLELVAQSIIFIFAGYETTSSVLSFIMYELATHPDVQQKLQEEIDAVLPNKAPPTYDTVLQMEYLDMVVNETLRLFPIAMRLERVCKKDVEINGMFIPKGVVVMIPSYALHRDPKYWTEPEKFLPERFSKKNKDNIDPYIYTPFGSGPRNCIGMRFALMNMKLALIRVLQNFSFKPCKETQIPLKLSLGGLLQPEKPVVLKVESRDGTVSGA
Chain of Tissue-type plasminogen activator (P00750 whole entry): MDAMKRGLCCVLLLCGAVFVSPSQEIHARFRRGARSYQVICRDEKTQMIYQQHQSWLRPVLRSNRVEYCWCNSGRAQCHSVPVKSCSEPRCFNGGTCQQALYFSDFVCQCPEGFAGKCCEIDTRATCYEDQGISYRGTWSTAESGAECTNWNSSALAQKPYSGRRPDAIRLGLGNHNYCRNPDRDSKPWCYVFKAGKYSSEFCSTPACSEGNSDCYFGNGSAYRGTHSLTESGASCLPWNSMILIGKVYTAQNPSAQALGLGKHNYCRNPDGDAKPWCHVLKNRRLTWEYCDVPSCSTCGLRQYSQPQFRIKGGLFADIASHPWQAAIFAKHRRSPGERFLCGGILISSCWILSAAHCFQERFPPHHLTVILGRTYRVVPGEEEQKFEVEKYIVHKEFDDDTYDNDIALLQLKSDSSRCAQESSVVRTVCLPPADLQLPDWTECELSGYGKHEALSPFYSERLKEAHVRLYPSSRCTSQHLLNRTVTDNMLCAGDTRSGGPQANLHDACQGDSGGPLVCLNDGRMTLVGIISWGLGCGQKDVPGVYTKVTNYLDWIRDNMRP

For `Cc1ncc2n1C(=O)N(C1CCN(C(=O)CCS(=O)(=O)c3ccc4cc(Cl)ccc4c3)CC1)C2`, the Cmax in [1] turned out to be 145 ng/mL; in [20] it was 1200 ng/mL; in [25], 570 ng/mL; in [28] it was 269 ng/mL. For the same compound, the Activity in the series with Plasma [2] came to 2 µM; with Plasma [33], 1 µM. The logD in the series “physchem” was 2.3. In addition, the figures for the Vd in series [3] and in series [31] were 0.888 L/kg and 0.556 L/kg, respectively. For the same compound, the AUC(0-t) at 24 h in series [4] worked out at 2120 ng·h/mL; in series [12], 597 ng·h/mL; in series [22] it was 245 ng·h/mL; in series [23], 417 ng·h/mL; in series [29] it was 565 ng·h/mL; in series [32], 2590 ng·h/mL. The Ki on Plasminogen was greater than 60 µM; in series [17], greater than 60 µM; at Prothrombin, 6.2 µM; in [27] it was greater than 60 µM. In addition, the clearance was 9.02 mL/min/kg in [5] and 20.8 mL/min/kg in series [7]. The MRT came out at 1.6 h in series [6]; 0.7 h in series [8]; 7 h in series [11]; 1 h in series [13]; 1.5 h in [14]; 3.6 h in [19]. The bioavailability turned out to be 46% in [9] and 24% in series [18]. Moreover, the Time with Rattus norvegicus [10] was 1040 s; in the series with Rattus norvegicus [15], 490 s. The Tmax in series [16] was 1.2 h; in [21], 2.3 h; in series [34] it was 0.3 h; in [35], 0.8 h. The values for the concentration at 5 min in series [24] and in series [30] were 612 ng/mL and 291 ng/mL, respectively. In addition, the pKa in [26] was determined as 5. On CYP3A4, this compound came in with an inhibition at 10 µM of 23%.

For the compound `CC(=O)CC(c1ccccc1)c1c(O)c2ccccc2oc1=O` (stereo unspecified) [WARFARIN], the Time with Rattus norvegicus [36] is listed as 445 s; with Rattus norvegicus [37], 1590 s.
